# An excerpt weighted towards active compounds, which were near 3.4% of everything screened.
# PolyA inhibitor – polyadenylation inhibitors in yeast reporter cells, primary screen, luminescence, S. cerevisiae | AID 1875, 2009 | S. cerevisiae SKY197-pL101 polyadenylation reporter, beta-gal luminescence; efflux-impaired pdr1/pdr3 knockout yeast; score 100 = 6 SD above DMSO | hit rate 0.02% among 300,000 | activity score, % at 12 µM;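 active = lowest replicate activity score at least 50, where 100 means six control SD above control mean; inconclusive = lowest score under 50 but half or more replicates reach 50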;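 also: yeast exposed to compound for 9 h at 30 °C; higher score means more reporter readthrough which indicates perturbed polyadenylation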
# A3G deaminase – APOBEC3G DNA deaminase inhibitors, primary screen, biochemical, fluorescence, single-stranded DNA substrate, uHTS | recombinant A3G, ssDNA deamination FAM/TAMRA fluorescence | inhibition, % at 20 µM | hit rate 0.28% among 330,000 | DNA dC->dU-editing enzyme APOBEC-3G (Homo sapiens), Q9HC16;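 active = inhibition of at least 40% at 20 µM, with no more than 30% in the related APOBEC3A deaminase screen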;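 also: plate controls were DMSO wells with A3G for no effect and wells lacking A3G enzyme for full effect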
# Target sequence (Q9HC16 whole entry, looked up): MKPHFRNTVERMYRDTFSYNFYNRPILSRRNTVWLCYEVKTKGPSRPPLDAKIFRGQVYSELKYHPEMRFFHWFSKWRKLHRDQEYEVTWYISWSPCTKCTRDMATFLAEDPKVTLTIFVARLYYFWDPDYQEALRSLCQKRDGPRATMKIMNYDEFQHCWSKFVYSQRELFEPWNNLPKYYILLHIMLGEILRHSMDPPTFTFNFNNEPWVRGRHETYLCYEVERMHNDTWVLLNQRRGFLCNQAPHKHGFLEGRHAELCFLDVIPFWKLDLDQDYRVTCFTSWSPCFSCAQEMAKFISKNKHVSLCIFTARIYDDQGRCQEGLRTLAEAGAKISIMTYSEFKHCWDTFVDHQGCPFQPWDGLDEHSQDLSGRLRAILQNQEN
# AHR activator – AHR activators, primary screen, cell-based, luminescence, luciferase reporter, human; Aryl hydrocarbon receptor (Homo sapiens), P35869; AHR-responsive luciferase reporter cells; activation, % at 5 µM; hit rate 2.5% among 320,000; AID 2796, 2010; in the data active = activation above about 47%;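 also: 0% = vehicle wells and 100% = reference agonist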
# Arr AP2 block – inhibitors of beta-arrestin/AP2 binding, primary screen, biochemical, GPCR trafficking, flow cytometry; beta-arrestin 1 C-terminal peptide binding to AP2 beta2-adaptin appendage (human); FITC-arrestin peptide / GST-AP2 beads; AP2 beta2 appendage carries R879A mutation; inhibition, % at 10 µM; hit rate 0.31% among 340,000; AID 504490, 2011;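 active = inhibition above a set limit, near 3 SD of compounds lacking own fluorescence, cut at about 54% in these data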;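 also: plate controls were DMSO wells for no effect and 5 µM unlabelled arrestin peptide for full effect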
#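 System: GST-AP2 R879A glutathione beads. Medium: PBS with 0.05% Tween 20 and 0.1% BSA. Also added: FITC-arrestin peptide, 50 nM. Incubation: 12 min plus 1 h, RT. Measured by: high-throughput flow cytometry of beads, ex 488, em 535 nm. Evaluation: percent drop in bead-associated FITC signal.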
# UCH37 inh – inhibitors of human UCH37 deubiquitinase, primary screen, biochemical, Ub-AMC cleavage, fluorescence; hit rate 0.33% among 330,000; inhibition, % (test concentration not listed); purified proteasome/UCH37; Ubiquitin carboxyl-terminal hydrolase isozyme L5 (Homo sapiens), Q9Y5K5; AID 588478, 2011;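 active = mean inhibition over replicate wells above about 20%, limit read from the data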;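 also: 0% = compound-free wells with enzyme and 100% = wells lacking proteasome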
#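 Material: human UCH37 enzyme supplied as purified proteasome complex. Measure: % inhibition of Ub-AMC cleavage fluorescence. Medium: pH 7.4 Tris-HCl (50 mM) with ovalbumin, ATP-MgCl2, DTT. Times: 30 min preincubation with enzyme, 25 min cleavage at room temperature. Detection: AMC fluorescence intensity at 355/460 nm.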
# A3A deaminase – APOBEC3A ssDNA deaminase inhibitors, primary screen, selectivity assay for APOBEC3G inhibitor project, biochemical, FAM/TAMRA oligo cleavage fluorescence. AID 493011, 2011. hit rate 0.41% among 330,000. inhibition, % at 20 µM. DNA dC->dU-editing enzyme APOBEC-3A (Homo sapiens), P31941. recombinant A3A, FAM/TAMRA ssDNA deamination fluorescence;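 active = at least 40% inhibition at 20 µM here, with at most 30% in a related deaminase screen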;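 also: plate controls were A3A with DMSO for no effect and wells lacking A3A enzyme for full effect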
# Target sequence (P31941 whole entry, looked up): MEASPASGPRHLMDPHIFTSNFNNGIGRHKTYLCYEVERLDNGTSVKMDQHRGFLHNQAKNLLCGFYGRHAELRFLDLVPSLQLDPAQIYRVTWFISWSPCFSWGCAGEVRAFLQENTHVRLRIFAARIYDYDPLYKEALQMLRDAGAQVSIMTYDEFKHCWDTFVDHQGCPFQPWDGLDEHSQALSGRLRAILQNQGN
# Numbers without * were called inactive; i = inactive; ? = inconclusive; · = not tested or not shown.
SMILES,PolyA inhibitor,A3G deaminase,AHR activator,Arr AP2 block,UCH37 inh,A3A deaminase
CCc1nc(Nc2ccc3c(c2)OCCO3)c2oc3ccccc3c2n1,-14,-3,63*,12,-56,1
COCCOc1ccc(C(F)(F)F)cc1NC(=O)c1ccc(F)cc1,-26,4,54*,-13,1,6
Cc1ccc(-c2c(C)cc3oc(=O)cc(-c4ccccc4)c3c2C)cc1,·,2,·,5,1,1
O=C(NN=Cc1ccoc1)c1ccco1,·,·,·,·,3,·
CCc1nc(SC)[nH]c(=O)c1C,2,-5,0,4,1,-3
CCOC(=O)c1c(-c2cccc3ccccc23)csc1NC(=O)C1C2CCC(O2)C1C(=O)O (configuration not stated),-10,1,0,3,1,4
CC(C)[C@H](N)c1nnc2n1N=C(c1ccc(Cl)cc1)CS2,-12,-9,5,11,3,-4
COCCCN1C(=O)C(=O)/C(=C(/O)c2ccc(OC)cc2)C1c1ccc(O)c(OC)c1 (configuration not stated),11,-5,1,1,4,-11
COc1ccccc1NC(=O)C(=O)NCc1ccccc1Cl,-6,-4,4,-3,1,-1
COc1cc(C=NNC(=O)CCC(=O)Nc2ccc(C)cc2)ccc1O,·,·,·,·,1,·
CCn1c(SCC#N)nc2ccccc2c1=O,1,1,3,10,3,5
C#CCn1cc(/C=N/Nc2nc3ccccc3[nH]2)c2ccccc21,8,-4,127*,7,·,-4
COc1ccccc1NC(=O)c1nn(C)cc1Br,-5,-6,61*,-3,3,-3
O=C(Nc1ccc(N2CCOCC2)c(S(=O)(=O)Nc2ccc(Cl)cc2)c1)c1ccc(=O)[nH]n1,·,8,13,-3,3,37
Cc1ccsc1/C=N/n1c(-c2cccnc2)n[nH]c1=S,6,40,60*,8,·,-7
Cc1n[nH]c(=S)n(N=Cc2cccc([N+](=O)[O-])c2)c1=O,·,·,·,·,6,·
COc1ccc(N(CC(=O)Nc2ccc3c(c2)OCO3)S(=O)(=O)c2ccc(F)cc2)cc1,-6,-3,67*,12,2,-2
Clc1ccccc1CSc1ncn(-c2ccccc2)n1,-46,2,68*,5,3,4
O=C(c1ccco1)N1CCN(c2ncnc3c(-c4ccccc4)nsc23)CC1,-8,-5,66*,-4,-9,-3
CC(=O)c1ccc(NC(=O)COC(=O)Cn2cnc3ccccc32)cc1,·,-4,1,-5,0,-3
N#Cc1cccn1-c1nccc(-c2cccs2)n1,-40,-6,65*,5,3,-2
O=C(Nc1cccc(F)c1)c1ccc2c(c1)OCO2,-16,-2,56*,3,1,5
COc1ccccc1N1CCN(N=Cc2cccc(Cl)c2)CC1,·,·,·,·,1,·
O=C(Nc1ccc(F)cc1)Nc1sccc1-c1nc2ccccc2s1,-11,-11,60*,15,-61,-5
COC(=O)C=c1sc2nc3ccccc3n2c1=O,·,·,·,·,6,·
SMILES,PolyA inhibitor,A3G deaminase,AHR activator,Arr AP2 block,UCH37 inh,A3A deaminase
CCN(C(=O)CSc1nnc(Cc2ccccc2F)n1N)C1CCS(=O)(=O)C1 (configuration not stated),8,-4,2,3,27*,2
COc1cc2c(cc1NC(=O)C(C)OC(=O)c1ccc(S(=O)(=O)Nc3ccccc3Cl)cc1)oc1ccccc12 (configuration not stated),-3,-10,78*,0,2,-2
COc1ccccc1/C=C/C=NNC(=O)c1cnccn1,·,·,·,·,18,·
Nc1cc(Cl)nc(N/N=C/c2c(O)ccc3ccccc23)n1,-59,6,55*,28,·,2
O=C(Nc1ccc2c(c1)oc1ccccc12)C1CC1,-16,-5,74*,-1,-5,-2
CC1(C)CC(=O)C=C(Nc2ccc(Cl)c(Br)c2)C1,11,-7,68*,-7,3,0
COc1ccccc1N1C(=O)N(C(C)=O)C2C1Nc1ccccc1N2C (configuration not stated),-16,0,60*,9,4,-5
C=CCc1c(C)nc(C)nc1N/N=C/c1ccc(N(C)C)cc1,4,4,79*,15,·,-5
CC1(C)CC(=O)C2=C(C1)Nc1cc(Cl)ccc1S2,13,-11,53*,-4,1,-5
CCc1cccc2c(C=NNC(=O)c3cccc(S(=O)(=O)Nc4ccccc4Cl)c3)c[nH]c12,·,·,·,·,-6,·
CCn1c(SCC(=O)NN=C/C=C\c2ccccc2[N+](=O)[O-])nc2ccccc21,·,·,·,·,2,·
COc1ccc(C)cc1NC(=O)C(OC(=O)c1cnccn1)c1ccccc1 (configuration not stated),0,-9,32,-6,2,-4
Cc1cc(C)c(S(=O)(=O)/N=C2/C=C(SCC(=O)O)C(=O)c3ccccc32)cc1C,·,7,·,28,·,-2
COc1nc(-c2ccccc2)ccc1-c1noc(-c2cccs2)n1,-4,-6,52*,0,-32,0
CC(C)c1ccc2c(c1)C1Cc3ccccc3C1N2 (configuration not stated),14,1,51*,10,-2,6
COc1ccc(C=NNC(=O)c2ccc(COc3cccc4cccnc34)cc2)cc1O,·,·,·,·,4,·
CCc1cc2c3c(c(=O)oc2cc1O)CCCC3,-22,1,76*,-2,-312,3
Cc1ccc2cccnc2c1NC(=S)NC(=O)c1ccccc1,-35,0,69*,2,2,1
COc1ccccc1Nc1nc(-c2cccnc2)cs1,5,-4,3,·,3,-1
CC(=NN1C(=O)c2ccccc2NC1c1ccccc1)c1ccccc1O (configuration not stated),·,·,·,·,4,·
Cc1csc(C(C#N)=NO)n1,·,·,·,·,6,·
Nc1cc(N)cc(-c2nc3ccccc3o2)c1,7,-2,72*,-2,-4,0
O=C(NN=Cc1c(Cl)[nH]c2ccccc12)c1sc2ccccc2c1Cl,·,·,·,·,-6,·

# Compound activity deposited in PubChem by several laboratories.
